In ChEMBL document CHEMBL4346690, “Structure-activity relationship studies of (E)-3,4-dihydroxystyryl alkyl sulfones as novel neuroprotective agents based on improved antioxidant, anti-inflammatory activities and BBB permeability” (Eur J Med Chem, 2019):
Active and inactive are the calls of the source. The calls are words filed in the database; no cut-off is given here.

What was measured:
[1] = Antioxidant activity assessed as DPPH radical scavenging activity after 1 hr by […]; format: functional
Method in brief: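 DPPH (0.2 mM) in ethanol mixed with sample, kept 1 h at room temperature, absorbance read at 517 nm. Scavenging % = [1−(Ac−Ab)/A0]×100, where Ab is the sample in ethanol without DPPH and A0 is the ethanol+DPPH control. EC50 reported; vitamin C used as reference antioxidant; mean ± SD, n = 3.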

[2] = tested on: PC-12; assay: Neuroprotection activity in rat PC12 cells assessed as reduction in 6-OHDA-induced cell damages at 10 uM preincubated for 3 hrs followed by H2O2 addition and measured after 24 hrs by MTT assay relative to control; format: functional, cell-based; details: in the assay text read “6-OHDA addition” for “H2O2 addition”
Method in brief: (§1)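 PC12 cells plated at 2 × 10^5 cells mL−1 for 1 day, pretreated 3 h with compounds at 2.5, 5 or 10 µM, then 6-OHDA (final 250 µM) added for 24 h. Viability by MTT, absorbance 570 nm; untreated cells = 100%; mean ± SD, n = 3.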

[3] = Cytotoxicity against […] BV2 cells assessed as cell viability at 0.625 to 40 uM after 24 hrs by MTS assay; format: cell-based; details: read-out: Activity
Method in brief: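 Viability of BV2 cells read by MTS under the NO-assay conditions: 3 h compound (0.625–40 µM) pretreatment followed by LPS 100 ng mL−1 for 24 h.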

[4] = tested on: PC-12; assay: Neuroprotection activity in rat PC12 cells assessed as reduction in H2O2-induced cell death preincubated for 3 hrs followed by H2O2 addition and measured after 3 hrs by MTS assay; format: functional, cell-based
Method in brief: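 PC12 cells plated at 2 × 10^5 cells mL−1 for 1 day, pretreated 3 h with compounds, then H2O2 (final 400 µM) for 3 h. Viability by MTS at 490 nm relative to untreated cells (100%); single-concentration tests at 2.5, 5, 10 µM and IC50 values; mean ± SD, n = 3.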

[5] = Cytotoxicity against […] BV2 cells assessed as cell viability at 100 uM after 24 hrs by MTT assay; format: cell-based; details: read-out: Activity
Method in brief: (§2)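 Cells kept in high-glucose DMEM with 10% FBS and 1% PS at 37 °C, 5% CO2. Plated 1 day, then compounds for 24 h; viability by MTT at 100 µM as ODtreated/ODcontrol × 100%, untreated = 100%. Mean ± SD, n = 3.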

[6] = Anti-neuroinflammatory activity in […] BV2 cells assessed as reduction in LPS-induced NO production preincubated for 3 hrs followed by LPS stimulation for 24 hrs by Griess assay; format: functional, cell-based; details: BV-2
Method in brief: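 BV2 microglia seeded 3 × 10^5 cells mL−1 for 1 day; compounds in medium added for 3 h, then LPS (final 100 ng mL−1) for a further 24 h. Supernatant mixed with Griess reagent, absorbance at 540 nm. Inhibition % from NO release of LPS-only, unstimulated and compound+LPS wells; IC50 reported; mean ± SD, n = 3.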

[7] = Cytotoxicity against rat PC12 cells assessed as cell viability at 100 uM after 24 hrs by MTT assay; format: cell-based, PC-12; details: read-out: Activity; method in brief: as §2
[8] = tested on: PC-12; assay: Neuroprotection activity in rat PC12 cells assessed as reduction in 6-OHDA-induced cell damages at 2.5 uM preincubated for 3 hrs followed by H2O2 addition and measured after 24 hrs by MTT assay relative to control; format: functional, cell-based; details: in the assay text read “6-OHDA addition” for “H2O2 addition”; method in brief: as §1
[9] = tested on: PC-12; assay: Neuroprotection against H2O2-induced cell death in rat PC12 cells assessed as increase in cell viability at 5 uM preincubated for 3 hrs followed by H2O2 addition and measured after 3 hrs by MTS assay relative to CAPE; format: functional
Method in brief: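 PC12 cells plated at 2 × 10^5 cells/mL for 1 day, pretreated with compound (2.5, 5, 10 µM) for 3 h, then H2O2 added (final 400 µM) for 3 h. Viability read by MTS at 490 nm, untreated cells = 100%. Mean ± SD, n = 3.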

Structure (SMILES)	EC50 [1] [µM]	Activity [2]	viability at 24 h, up to 40 µM [3] [%]	IC50 [4] [µM]	viability at 24 h, 100 µM [5] [%]	IC50 [6] [µM]	viability at 24 h, 100 µM [7] [%]	Activity [8]	Activity [9] [%]
O=S(=O)(/C=C/c1ccc(O)c(O)c1)CC1CCCO1 (stereo not given)	10.5	inactive	> 90	27.1	93.9	54.6	98		
O=S(=O)(/C=C/c1ccc(O)c(O)c1)CCCCCCCCO	6.7	Active	> 90	7.91	49.5	12.2	87.3	Active	
CCCCCCS(=O)(=O)/C=C/c1ccc(O)c(O)c1	7.3	Active	> 90	1.3	56.2	3.8	63.7	Active	30
CCCCCCCCCCCS(=O)(=O)/C=C/c1ccc(O)c(O)c1	11.4	Active	> 90	2.34	23.2	6.9	52.1	Active	
CCCCCCCCS(=O)(=O)/C=C/c1ccc(O)c(O)c1	6.4	Active	> 90	1.45	63.6	7.6	73.6	Active	
CCCCCS(=O)(=O)/C=C/c1ccc(O)c(O)c1	8.1	Active	> 90	1.83	70.1	3.3	57.4	Active	30
O=S(=O)(/C=C/c1ccc(O)c(O)c1)CCC1CCCCC1	9.8	Active	> 90	2	62.6	11.3	94.9	Active	
O=S(=O)(/C=C/c1ccc(O)c(O)c1)CCCC1CCCCC1	7.9	Active	> 90	1	77.7	9.2	91.3	Active	30
O=S(=O)(/C=C/c1ccc(O)c(O)c1)CC1CC1	10.5	inactive	> 90	6.61	87.8	33.5	92.9		
CCCCCCCS(=O)(=O)/C=C/c1ccc(O)c(O)c1	7.1	Active	> 90	1.33	52.5	8.5	85.7	Active	
O=S(=O)(/C=C/c1ccc(O)c(O)c1)CCCCCCCO	5.9	Active	> 90	9.91	72	14.3	91.8	Active	
CCCCCCCCCCCCS(=O)(=O)/C=C/c1ccc(O)c(O)c1	8.5	Active	> 90	2.27	25.2	6.6	28.2	Active	
O=S(=O)(/C=C/c1ccc(O)c(O)c1)CC1CCCC1	9.4	Active	> 90	2.19	72.7	15.8	85.4	Active	
